Experimental data from ChEMBL document CHEMBL1125396, “Synthesis and in vitro biological profile of all four isomers of the potent muscarinic agonist 3-(3-methyl-1,2,4-oxadiazol-5-yl)-1-azabicyclo[2.2.1]heptane” (J Med Chem, 1992).

Legend:
[1] = biological target: Muscarinic acetylcholine receptor M3 (Cavia porcellus, UniProt Q8VH26); test: In vitro contraction of guinea pig myenteric plexus preparation (mediated by Muscarinic M3 receptor); type: functional
Outline: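 Distal ileum longitudinal muscle-myenteric plexus strips from male guinea pigs (300-400 g) under 1 g tension in 3 mL Krebs bicarbonate, 37 °C, equilibrated ≥60 min. Isometric contraction read for ≥30 s to clear peak, ≥45 min between compounds; responses as % of 1 μM carbachol maximum. EC50 by nonlinear iterative curve fitting; geometric mean of at least four determinations.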

[2] = biological target: Muscarinic acetylcholine receptor M3 (Cavia porcellus) (UniProt Q8VH26); test: In vitro evaluation for the relative maximum against Muscarinic M3 receptor compare to carbachol; type: functional
Outline: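 Guinea pig ileum longitudinal muscle-myenteric plexus (male, 300-400 g), 1 g tension, Krebs bicarbonate at 37 °C; isometric tension change measured to peak; maximum response expressed as percentage of that to 1 μM carbachol.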

[3] = biological target: T1, Muscarinic acetylcholine receptor M1 (Rattus norvegicus) (UniProt P08482); test: In vitro evaluation for the relative maximum against Muscarinic M1 receptor compare to muscarine; type: functional
T1 sequence (whole entry): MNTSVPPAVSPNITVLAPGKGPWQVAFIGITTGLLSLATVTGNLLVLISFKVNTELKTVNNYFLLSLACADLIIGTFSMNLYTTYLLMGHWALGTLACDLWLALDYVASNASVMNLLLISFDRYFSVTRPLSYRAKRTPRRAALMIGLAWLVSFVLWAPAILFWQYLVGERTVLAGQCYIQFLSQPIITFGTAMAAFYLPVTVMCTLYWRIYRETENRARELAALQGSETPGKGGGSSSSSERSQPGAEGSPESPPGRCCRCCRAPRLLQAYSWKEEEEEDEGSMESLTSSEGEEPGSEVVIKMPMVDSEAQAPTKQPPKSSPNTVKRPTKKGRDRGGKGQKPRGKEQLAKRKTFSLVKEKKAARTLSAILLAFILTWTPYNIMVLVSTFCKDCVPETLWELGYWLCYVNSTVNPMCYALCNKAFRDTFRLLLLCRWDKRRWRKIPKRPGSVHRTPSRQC
Outline: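 Maximum depolarizing response determined by raising agonist concentration until plateau, expressed relative to muscarine; responses related to a reference depolarization set at 1.0; ganglia each from a different rat.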

[4] = biological target: T2, Muscarinic acetylcholine receptor M2 (Homo sapiens) (UniProt P08172); test: In Vitro evaluation for the relative maximum against Muscarinic M2 receptor compare to carbachol; type: functional; settings: Cavia porcellus
T2 sequence (whole entry): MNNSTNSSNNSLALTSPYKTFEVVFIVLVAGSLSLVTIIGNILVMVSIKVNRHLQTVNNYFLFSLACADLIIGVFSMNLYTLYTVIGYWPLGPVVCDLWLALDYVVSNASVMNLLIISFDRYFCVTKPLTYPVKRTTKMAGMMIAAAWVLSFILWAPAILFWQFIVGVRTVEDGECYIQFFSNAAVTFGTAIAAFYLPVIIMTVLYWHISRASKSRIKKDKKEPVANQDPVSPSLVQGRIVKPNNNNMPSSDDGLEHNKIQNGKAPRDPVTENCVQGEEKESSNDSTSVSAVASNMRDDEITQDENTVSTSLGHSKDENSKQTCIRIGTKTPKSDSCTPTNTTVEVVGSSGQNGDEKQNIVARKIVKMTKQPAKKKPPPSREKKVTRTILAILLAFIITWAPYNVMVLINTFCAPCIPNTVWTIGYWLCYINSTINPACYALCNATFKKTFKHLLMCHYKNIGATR
Outline: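 Guinea pig paired atria (male, 300-400 g) in Krebs bicarbonate with 22 mM glucose, 1 g tension, electrically paced (3-4 Hz, 2-3 ms); noncumulative dose-response curves to maximum negative chronotropic effect, ≥45 min apart; maximum response expressed relative to that of carbachol.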

[5] = biological target: T3, Muscarinic acetylcholine receptor M1 (Rattus norvegicus, UniProt P08482); test: Compound was tested in vitro for depolarizing response on the rat superior cervical ganglion (mediated by Muscarinic M1 receptor); type: functional, tissue-based
T3 sequence (P08482 whole entry): T1 sequence (whole entry)
Outline: (§1)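 Responses related to a reference depolarizing response set at 1.0. Agonist concentration raised until response levelled off; EC50 taken as concentration giving half-maximum; at least two determinations, each ganglion from a different rat.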

[6] = biological target: T4, Muscarinic acetylcholine receptor (Rattus norvegicus) (UniProt P08482+P08483+P08485+P08911+P10980); test: In vitro ability to displace [3H]N-methylscopolamine from the muscarinic receptor in rat cerebral cortical membranes; type: cell membranes
Outline: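 Rat (250-300 g) cerebral cortex crude synaptosomal-mitochondrial membranes (sucrose homogenate, 1000g then 17000g spins). [3H]NMS at 0.01–1.0 nM, nonspecific binding with 2 μM atropine; 60 min at 30 °C; GF/B filtration, saline rinses, scintillation counting. Kapp corrected for ligand occupancy; four concentrations in triplicate; geometric mean of ≥3 separate determinations.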

[7] = biological target: T5, Muscarinic acetylcholine receptor M2 (Homo sapiens, UniProt P08172); test: In vitro negative chronotropic effect on electrically driven guinea pig atria(mediated by Muscarinic M2 receptor); type: functional, Cavia porcellus; settings: target entry is the homologue from another species
T5 sequence (P08172 whole entry): T2 sequence (whole entry)
Outline: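 Paired atria from male guinea pigs (300-400 g) under 1 g tension in Krebs bicarbonate with 22 mM glucose, paced by field stimulation (3-4 Hz, 2-3 ms). After 60 min equilibration, noncumulative dose-response curves for negative chronotropy, each application held to maximum effect; ≥45 min between curves. EC50 from geometric mean of at least two determinations.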

[8] = biological target: T4, Muscarinic acetylcholine receptor (Rattus norvegicus); test: In vitro ability to displace muscarinic agonist [3H]oxotremorine-M from high affinity state of the receptor in rat cerebral cortical membranes; type: cell membranes; settings: Membrane
Outline: (§2)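 Rat cortical P2 membranes washed and resuspended 1/100 (wet w/v) in 20 mM HEPES pH 7.4. [3H]oxotremorine-M at 0.2-5 nM, nonspecific binding with 2 μM atropine; 40 min at 30 °C; filtration on polyethyleneimine-presoaked GF/C filters, saline wash, scintillation counting. Kapp corrected for ligand occupancy; four concentrations in triplicate; geometric mean of ≥3 determinations.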

[9] = Ratio of Kapp(NMS)/Kapp(OXO-M)
Outline: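 Ratio of Kapp values from displacement of [3H]NMS (0.01–1.0 nM, 60 min, 30 °C) and of [3H]oxotremorine-M (0.2-5 nM, HEPES pH 7.4, 40 min, 30 °C) in rat cortical membranes; 2 μM atropine nonspecific; each Kapp occupancy-corrected geometric mean of ≥3 determinations.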

[10] = biological target: T4, Muscarinic acetylcholine receptor (Rattus norvegicus); test: In vitro ability to displace [3H]oxotremorine-M from the muscarinic receptor in rat cerebral cortical membranes; type: cell membranes; outline: as §2
[11] = biological target: T3, Muscarinic acetylcholine receptor M1; test: Compound was tested in vitro for depolarizing response on the rat superior cervical ganglion (mediated by Muscarinic M1 receptor; type: functional, tissue-based; outline: as §1

Sequence of Muscarinic acetylcholine receptor M3 (Q8VH26 whole entry): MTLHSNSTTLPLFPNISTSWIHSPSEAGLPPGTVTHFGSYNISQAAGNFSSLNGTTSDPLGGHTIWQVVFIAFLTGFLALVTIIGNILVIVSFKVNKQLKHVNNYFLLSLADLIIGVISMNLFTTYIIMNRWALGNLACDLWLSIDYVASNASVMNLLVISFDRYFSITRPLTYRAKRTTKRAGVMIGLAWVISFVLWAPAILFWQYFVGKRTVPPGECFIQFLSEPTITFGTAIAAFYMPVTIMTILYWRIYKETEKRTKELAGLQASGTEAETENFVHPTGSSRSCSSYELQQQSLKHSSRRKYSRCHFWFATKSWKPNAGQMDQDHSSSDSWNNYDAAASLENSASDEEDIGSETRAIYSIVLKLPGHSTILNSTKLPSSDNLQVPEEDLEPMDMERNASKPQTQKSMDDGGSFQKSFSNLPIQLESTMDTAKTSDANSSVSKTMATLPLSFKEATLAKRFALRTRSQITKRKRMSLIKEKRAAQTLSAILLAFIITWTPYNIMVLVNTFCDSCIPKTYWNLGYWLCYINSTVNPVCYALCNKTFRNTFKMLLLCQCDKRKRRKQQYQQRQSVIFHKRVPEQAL
Sequence of Muscarinic acetylcholine receptor M3 (Cavia porcellus) (Q8VH26 1-587): as the sequence (Q8VH26 whole entry) above

## Cc1noc([C@@H]2CN3CC[C@@H]2C3)n1
[1]
  EC50: 2.4 nM
[2]
  RM: 0.97
[3]
  RM: 1.16
[4]
  RM: 0.94
[5]
  EC50: 7 nM
[6]
  K app: 370 nM
[7]
  EC50: 3.3 nM
[8]
  K app: 0.32 nM
[9]
  Ratio: 1200

## Cc1noc([C@H]2CN3CC[C@H]2C3)n1
[1]
  EC50: 0.045 nM
[2]
  RM: 0.91
[10]
  K app: 0.027 nM
[3]
  RM: 0.94
[4]
  RM: 0.91
[5]
  EC50: 2.4 nM
[6]
  K app: 32 nM
[7]
  EC50: 0.039 nM
[9]
  Ratio: 1200

## Cc1noc([C@H]2CN3CC[C@@H]2C3)n1
[1]
  EC50: 16 nM
[2]
  RM: 0.93
[10]
  K app: 1.6 nM
[3]
  RM: 0.76
[4]
  RM: 0.96
[11]
  EC50: 90 nM
[6]
  K app: 2200 nM
[7]
  EC50: 19 nM
[9]
  Ratio: 1400

## C[N+](C)(C)CCOC(N)=O
[10]
  K app: 4.9 nM
[6]
  K app: 22000 nM
[9]
  Ratio: 4500
